Among the data in ChEMBL document CHEMBL4038329, “Side-Chain Modified Ergosterol and Stigmasterol Derivatives as Liver X Receptor Agonists” (J Med Chem, 2017) are Activity, Efficacy and EC50 values, retold here.

The target in series [1] is T1, Peroxisome proliferator-activated receptor gamma (Homo sapiens) (UniProt P37231).
T1 sequence (whole entry): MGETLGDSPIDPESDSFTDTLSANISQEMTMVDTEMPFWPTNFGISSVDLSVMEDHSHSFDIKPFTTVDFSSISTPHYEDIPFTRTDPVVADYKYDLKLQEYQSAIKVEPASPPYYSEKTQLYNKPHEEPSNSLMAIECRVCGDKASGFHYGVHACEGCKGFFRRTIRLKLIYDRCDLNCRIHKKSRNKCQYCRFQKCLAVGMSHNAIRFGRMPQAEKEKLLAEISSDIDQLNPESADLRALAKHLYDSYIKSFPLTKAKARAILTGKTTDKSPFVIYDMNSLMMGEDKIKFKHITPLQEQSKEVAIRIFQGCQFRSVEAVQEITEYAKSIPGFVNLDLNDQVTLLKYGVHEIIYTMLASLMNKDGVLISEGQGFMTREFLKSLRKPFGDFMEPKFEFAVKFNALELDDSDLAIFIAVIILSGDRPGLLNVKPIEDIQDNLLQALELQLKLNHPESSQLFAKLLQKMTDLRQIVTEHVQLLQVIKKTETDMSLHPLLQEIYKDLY
In words: Activation of GAL4 fused human PPARgamma expressed in HEK293 cells at 10 uM after 24 hrs by luciferase reporter gene assay. For orientation: A reporter such as luciferase makes a cellular process visible.

The nature of series [2]: Agonist activity at LXR in human U937 cells assessed as upregulation of FASN mRNA levels at 10 uM after 6 hrs by qPCR analysis. The format is cell-based. In a few lines:
(§1)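 U937 cells, 3x10⁶ in 10 ml RPMI with 10% FBS, differentiated with PMA 10 ng/ml for 72 h at 37 °C, then treated with ligand (10 μM) for 6 h. Total RNA was isolated with TRIZOL; 2 µg was reverse-transcribed for 1 h at 42 °C. Transcripts were measured by qPCR. Mean ± SD of three biological samples; ANOVA with Dunnett's test.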
A general note: In qPCR the cycle at which signal appears reflects the starting amount.

The subject of another series is HEK293. Put plainly: Activation of GAL4 fused human RXR expressed in HEK293 cells at 10 uM after 24 hrs by luciferase reporter gene assay.
Series [3] in a line: Agonist activity at LXR in human HepG2 cells assessed as upregulation of SCD1 mRNA levels at 10 uM after 6 hrs by qPCR analysis. The format is cell-based. The procedure, abridged: (§2)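 HepG2 cells treated with ligand (10 μM). Total RNA was extracted with TRIZOL; 2 µg was reverse-transcribed (1 h, 42 °C). SREBP1c, FASN and SCD1 transcripts were measured by qPCR. Mean ± SD of three biological samples; ANOVA with Dunnett's test.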

Series [4] is filed under the species Homo sapiens. In words: Agonist activity at LXR in human U937 cells assessed as upregulation of ABCA1 mRNA levels at 10 uM after 6 hrs by qPCR analysis. The format is cell-based. The procedure, abridged: as §1
The target in series [5] is T2, Bile acid receptor (Homo sapiens) (UniProt Q96RI1).
T2 sequence (whole entry): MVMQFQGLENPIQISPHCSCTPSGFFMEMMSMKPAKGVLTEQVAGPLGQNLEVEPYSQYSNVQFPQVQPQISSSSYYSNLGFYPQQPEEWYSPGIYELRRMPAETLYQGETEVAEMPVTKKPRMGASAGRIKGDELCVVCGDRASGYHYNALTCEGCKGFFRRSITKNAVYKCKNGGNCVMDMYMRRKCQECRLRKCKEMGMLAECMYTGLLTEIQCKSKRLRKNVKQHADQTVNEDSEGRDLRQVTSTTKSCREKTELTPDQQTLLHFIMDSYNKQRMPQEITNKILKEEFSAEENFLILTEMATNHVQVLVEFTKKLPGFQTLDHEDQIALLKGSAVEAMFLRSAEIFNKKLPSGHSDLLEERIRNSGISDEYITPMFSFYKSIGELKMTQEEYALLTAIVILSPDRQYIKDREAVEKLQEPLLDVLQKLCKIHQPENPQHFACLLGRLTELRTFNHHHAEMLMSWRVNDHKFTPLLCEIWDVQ
In words: Activation of GAL4 fused human FXR expressed in HEK293 cells at 10 uM by luciferase reporter gene assay.

The nature of series [6]: Agonist activity at LXR in human HepG2 cells assessed as upregulation of FASN mRNA levels at 10 uM after 6 hrs by qPCR analysis. The format is cell-based. The procedure, abridged: as §2
Series [7] is described as follows: Agonist activity at LXR in human HepG2 cells assessed as upregulation of SREBP1c mRNA levels at 10 uM after 6 hrs by qPCR analysis. The format is cell-based. The procedure, abridged:
as §2

Series [8] in a line: Agonist activity at LXR in human U937 cells assessed as upregulation of SCD1 mRNA levels at 10 uM after 6 hrs by qPCR analysis relative to control. The settings on record: human, 6 h, 10 µM. The format is cell-based. In a few lines: as §1
The nature of series [9]: Agonist activity at LXR in human U937 cells assessed as upregulation of SREBP1c mRNA levels at 10 uM after 6 hrs by qPCR analysis. The format is cell-based. In a few lines: as §1
Series [10] can be described thus: Agonist activity at LXR in human U937 cells assessed as upregulation of FASN mRNA levels at 10 uM after 16 hrs by qPCR analysis. The format is cell-based.
The species named for series [11] is Homo sapiens. Put plainly: Agonist activity at LXR in human U937 cells assessed as downregulation of LPS-induced TNFalpha mRNA expression at 10 uM after 6 hrs by qPCR analysis. The format is cell-based. The procedure, abridged:
(§3)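 PMA-differentiated U937 cells (10 ng/ml PMA, 72 h) were given LPS 100 ng/ml together with compound (10 μM) for 6 h. CCL2 and TNFα mRNA were measured by qPCR after TRIZOL RNA extraction and reverse transcription. Three biological samples per group, mean ± SD.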

The nature of series [12]: Agonist activity at LXR in human U937 cells assessed as upregulation of SCD1 mRNA levels at 10 uM after 16 hrs by qPCR analysis. The format is cell-based.
In series [13] the target is T3, Oxysterols receptor LXR-alpha (Homo sapiens) (UniProt Q13133).
T3 sequence (whole entry): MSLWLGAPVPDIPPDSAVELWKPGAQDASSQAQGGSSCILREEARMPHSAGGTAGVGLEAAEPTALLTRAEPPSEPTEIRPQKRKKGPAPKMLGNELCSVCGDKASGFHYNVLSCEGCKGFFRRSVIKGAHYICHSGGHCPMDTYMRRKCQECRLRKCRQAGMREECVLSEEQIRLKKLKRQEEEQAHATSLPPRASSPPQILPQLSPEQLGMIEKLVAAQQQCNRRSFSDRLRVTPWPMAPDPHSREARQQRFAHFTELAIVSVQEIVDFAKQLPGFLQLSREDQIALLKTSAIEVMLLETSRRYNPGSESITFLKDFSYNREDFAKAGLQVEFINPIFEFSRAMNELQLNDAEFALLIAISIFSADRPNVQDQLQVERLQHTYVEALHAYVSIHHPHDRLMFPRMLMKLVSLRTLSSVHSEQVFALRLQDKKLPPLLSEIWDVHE
Put plainly: Activation of GAL4 fused human LXR alpha expressed in HEK293 cells after 24 hrs by luciferase reporter gene assay relative to 22R-HC. The format is cell-based. The procedure, abridged: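 HEK293 cells carrying the Gal4-LXR-α or Gal4-LXR-β chimera plus the pMH100X4-TK-luc and Renilla reporters. Treatment started 6 h post-transfection and ran 24 h. Dual luciferase read-out. Efficacy is given as % of the response to 8 μM 22R-HC, ± SD, from three to five independent experiments.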

Series [14] concerns the target T4, Oxysterols receptor LXR-beta (Homo sapiens, UniProt P55055).
T4 sequence (P55055 whole entry): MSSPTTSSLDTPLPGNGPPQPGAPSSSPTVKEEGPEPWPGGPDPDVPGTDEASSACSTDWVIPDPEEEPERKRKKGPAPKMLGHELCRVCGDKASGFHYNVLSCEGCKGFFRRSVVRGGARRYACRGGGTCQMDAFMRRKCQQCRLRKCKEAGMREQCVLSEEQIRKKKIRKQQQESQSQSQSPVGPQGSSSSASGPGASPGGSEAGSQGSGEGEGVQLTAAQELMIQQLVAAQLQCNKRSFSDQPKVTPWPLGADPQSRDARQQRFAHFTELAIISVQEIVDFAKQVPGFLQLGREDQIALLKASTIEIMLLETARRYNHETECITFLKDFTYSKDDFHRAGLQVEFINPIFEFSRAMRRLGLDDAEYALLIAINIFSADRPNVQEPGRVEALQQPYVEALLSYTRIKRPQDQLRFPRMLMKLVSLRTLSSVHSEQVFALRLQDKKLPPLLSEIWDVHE
Put plainly: Activation of GAL4 fused human LXR beta expressed in HEK293 cells after 24 hrs by luciferase reporter gene assay. The format is cell-based. The procedure, abridged:
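HEK293 cells (4x10⁴/well), grown in DMEM with 10% FBS at 37 °C under 5% CO₂, transiently co-transfected with pMH100X4-TK-luc, Renilla and the Gal4-LXR-α or Gal4-LXR-β plasmid. Dosing began 6 h after transfection and lasted 24 h, at 32, 16, 8, 4, 2 and 1 μM. Dual luciferase read-out. EC50 came from dose-response curves, averaged over three to five independent experiments, ± SD.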

The species entered for series [15] is Homo sapiens. Put plainly: Agonist activity at LXR in human U937 cells assessed as downregulation of LPS-induced CCL2 mRNA expression at 10 uM after 6 hrs by qPCR analysis. The format is cell-based. In a few lines: as §3
Series [16] concerns the target T5, Nuclear receptor subfamily 1 group I member 2 (Homo sapiens, UniProt O75469).
T5 sequence (O75469 whole entry): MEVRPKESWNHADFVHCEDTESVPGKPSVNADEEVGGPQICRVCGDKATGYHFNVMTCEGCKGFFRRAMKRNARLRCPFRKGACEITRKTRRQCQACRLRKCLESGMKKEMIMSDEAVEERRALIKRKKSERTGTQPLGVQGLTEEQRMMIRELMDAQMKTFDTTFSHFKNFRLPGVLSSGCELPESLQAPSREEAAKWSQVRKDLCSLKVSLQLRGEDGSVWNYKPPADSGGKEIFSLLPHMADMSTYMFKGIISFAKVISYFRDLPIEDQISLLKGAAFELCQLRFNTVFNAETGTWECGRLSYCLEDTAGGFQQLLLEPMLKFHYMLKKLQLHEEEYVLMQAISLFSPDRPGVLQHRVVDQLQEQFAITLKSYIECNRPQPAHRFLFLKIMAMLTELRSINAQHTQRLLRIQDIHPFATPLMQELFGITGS
Put plainly: Activation of GAL4 fused human PXR expressed in HEK293 cells at 10 uM by luciferase reporter gene assay. The settings on record: hek293, 10 µM.

Molecules are shown by their SMILES. Activity calls are given as the source filed them. The rule behind the calls is not given here.

As to `CC[C@H](C[C@@H](O)[C@@H](C)[C@H]1CC[C@H]2[C@@H]3CC=C4C[C@@H](O)CC[C@]4(C)[C@H]3CC[C@]12C)C(C)C`, the outcome (in series [1]; in the series with HEK293) was inactive. Moreover, the Activity result in series [2], in [3], in series [6], in [7], in series [8] and in series [9] was “Not Active” in each case. For the same compound, the result (in the series filed under Homo sapiens [4]; in series [5]) was Active.

As for `CC(C)CC[C@@H](O)[C@@H](C)[C@H]1CC[C@H]2[C@@H]3CC=C4C[C@@H](O)CC[C@]4(C)[C@H]3CC[C@]12C` [22(R)-HYDROXYCHOLESTEROL], the Activity result in series [10], in [2], in series [3], in series [12], in series [6] and in [7] was “Not Active” in each case. Moreover, the Activity entry in [8] and in [9] was “Not Active” in each case. Also, the result in the series listed under Homo sapiens [11] and in the series listed under Homo sapiens [4] was Active.

`CC(C)[C@@H](C)[C@@H](O)C[C@@H](C)[C@H]1CC[C@H]2C3=CC=C4C[C@@H](O)CC[C@]4(C)[C@H]3CC[C@]12C` came in with an Efficacy in [13] of 159%. In addition, the EC50 entry in series [14] was “Not Active”. The result in the series listed under Homo sapiens [11], in the series filed under Homo sapiens [15] and in the series filed under Homo sapiens [4] was Active. Moreover, the result (in [1]; in the series on HEK293) was inactive. Moreover, the Activity entry in series [2] is reported as “Not Active”; in series [3] it was “Not Active”; in series [6], “Not Active”; in series [7] it was “Not Active”; in [8], “Not Active”; in series [16] it was “Active”. For the same compound, the Activity result in [9] was “Not Active”.
